# Results taken from ChEMBL document CHEMBL1131590, “Muscarinic agonists with antipsychotic-like activity: structure-activity relationships of 1,2,5-thiadiazole analogues with functional dopamine antagonist activity” (J Med Chem, 1998).
# Calls of active or inactive are those of the source. The calls are words filed in the database; no cut-off is given here.
# Experiments:
# Mus musculus [1] = test: Inhibition of apomorphine-induced climbing following s.c. administration in mice.; format: functional; conditions: sc
# Summary of the method: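 Male Bom:NMRI mice, n=10 per group, received saline or drug sc 50 min before the trial and apomorphine 2 mg/kg sc 20 min before it. Each mouse was placed alone in a cylindrical wire cage, and climbing time over a 60-s trial was recorded automatically. ED50 and 95% confidence limits came from logistic nonlinear regression over 3-4 doses.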
# Rattus norvegicus [2] = test: Conditioned avoidance responding in rat after subcutaneous administration (1 mg/kg); expressed as avoidance response/response failure; format: functional
# Summary of the method: (§1)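 Single-dose screen in rats, given sc at the dose listed in each line. Each session typically ran 50 trials. Percent avoidance responses and percent response failures were recorded.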
# Rattus norvegicus [3] = test: Inhibition of conditioned avoidance response in rat following s.c. administration.; format: functional; conditions: sc
# Summary of the method: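 Rats were tested sc over a full dose range in the conditioned avoidance model, six rats per point, up to 50 trials per session. ED50 is the dose giving 50% of the drug's maximal effect on avoidance responding.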
# [4] = In vitro inhibition of [3H]Oxo-Mas binding to M2 and M4 receptors in rat brain homogenate.
# Mus musculus [5] = test: Tremor after subcutaneous administration in mice was determined; format: functional; conditions: sc
# Summary of the method: (§2)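 Mice received saline or drug sc. Side effects were scored 30 min after injection on a three-grade scale and expressed as percent of the maximum possible score. ED50 was obtained by graphic interpolation of the dose-response curve.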
# Rattus norvegicus [6] = test: Conditioned avoidance responding in rat after subcutaneous administration (3 mg/kg); expressed as avoidance response/response failure; format: functional; summary of the method: as §1
# Mus musculus [7] = test: Salivation after subcutaneous administration in mice; format: functional; conditions: sc; summary of the method: as §2
# Rattus norvegicus [8] = test: Conditioned avoidance responding in rat after subcutaneous administration (0.3 mg/kg); expressed as avoidance response/response failure; 29/19; format: functional, organism-based
# Rattus norvegicus [9] = test: Conditioned avoidance responding in rat after subcutaneous administration (1 mg/kg); expressed as avoidance response/response failure; 18/21; format: functional, organism-based
# Rattus norvegicus [10] = test: Conditioned avoidance responding in rat after subcutaneous administration (3 mg/kg); expressed as avoidance response/response failure; 48/20; format: functional, organism-based; summary of the method: as §1
# Rattus norvegicus [11] = test: Conditioned avoidance responding in rat after subcutaneous administration (0.3 mg/kg); expressed as avoidance response/response failure; 16/1; format: functional, organism-based; summary of the method: as §1
# [12] = In vitro inhibition of [3H]Oxo-Mas binding to M2 and M4 receptors in rat brain homogenate.; remark: listed apart in the source
# Rattus norvegicus [13] = test: Conditioned avoidance responding in rat after subcutaneous administration (0.3 mg/kg); expressed as avoidance response/response failure; 24/63; format: functional, organism-based; summary of the method: as §1
# Rattus norvegicus [14] = test: Conditioned avoidance responding in rat after subcutaneous administration (0.3 mg/kg); expressed as avoidance response/response failure; 9/55; format: functional, organism-based
# Rattus norvegicus [15] = test: Conditioned avoidance responding in rat after subcutaneous administration (0.3 mg/kg); expressed as avoidance response/response failure; 3/41; format: functional, organism-based
Structure (SMILES),ED50 (Mus musculus [1]),ED50 (Rattus norvegicus [3]),IC50 [4],ED50 (Mus musculus [5]),Activity (Rattus norvegicus [6]),ED50 (Mus musculus [7]),also measured
CCCSc1nsnc1C1CN2CCC[C@H]1C2 (some centres not stated),0.056 mg/kg,0.056 mg/kg,1.4 nM,,,,Activity (Rattus norvegicus [2]): 41%
CCCSc1nsnc1[C@@H]1CN2CCC[C@H]1C2,0.17 mg/kg,0.03 mg/kg,0.65 nM,1.3 mg/kg,39%,> 3 mg/kg,
CCCCCCSc1nsnc1C1CN2CCC[C@H]1C2 (some centres not stated),0.06 mg/kg,0.1 mg/kg,3.3 nM,,,,Activity (Rattus norvegicus [8]): Weak activity
CC[C@@H]1C(=O)OC[C@@H]1Cc1cncn1C [PILOCARPINE],3.87 mg/kg,4.5 mg/kg,67 nM,> 10 mg/kg,,4 mg/kg,Activity (Rattus norvegicus [9]): Weak activity
CCCCSc1nsnc1[C@H]1CN2CCC[C@H]1C2,> 1 mg/kg,> 3 mg/kg,2.3 nM,> 1 mg/kg,,> 1 mg/kg,Activity (Rattus norvegicus [10]): Weak activity
CSc1nsnc1C1CN2CCC[C@H]1C2 (some centres not stated),0.2 mg/kg,0.14 mg/kg,2.9 nM,,,,
CCCCSc1nsnc1[C@H]1CN2CCC[C@@H]1C2,0.012 mg/kg,0.017 mg/kg,0.5 nM,> 0.3 mg/kg,,> 0.3 mg/kg,Activity (Rattus norvegicus [11]): Active
CCCCSc1nsnc1[C@@H]1CN2CCC[C@H]1C2,0.026 mg/kg,0.018 mg/kg,0.53 nM,> 3 mg/kg,,> 3 mg/kg,Activity (Rattus norvegicus [2]): 8%
CCSc1nsnc1C1CN2CCC[C@H]1C2 (some centres not stated),0.047 mg/kg,0.045 mg/kg,1.3 nM,,,,
CCCCSc1nsnc1C1=CCCN(C)C1,,2.8 mg/kg,,,57%,,IC50 [12]: 1.3 nM
O=C1CCCN1CC#CCN1CCCC1 [OXOTREMORINE],0.09 mg/kg,0.3 mg/kg,5 nM,0.24 mg/kg,,0.2 mg/kg,Activity (Rattus norvegicus [13]): inactive
CCCSc1nsnc1[C@H]1CN2CCC[C@H]1C2,2.21 mg/kg,> 3 mg/kg,3.6 nM,> 30 mg/kg,86%,> 30 mg/kg,
O=C(CCCN1CCC(O)(c2ccc(Cl)cc2)CC1)c1ccc(F)cc1 [HALOPERIDOL],0.08 mg/kg,0.11 mg/kg,,,,,Activity (Rattus norvegicus [14]): inactive
CCCCSc1nsnc1C1CN2CC[C@H]1C2 (some centres not stated),,< 1 mg/kg,1.3 nM,,0%,,
CCCCCSc1nsnc1C1CN2CCC[C@H]1C2 (some centres not stated),0.054 mg/kg,0.065 mg/kg,2.5 nM,,,,Activity (Rattus norvegicus [15]): inactive
CCCCSc1nsnc1[C@@H]1CN2CCC[C@@H]1C2,,> 3 mg/kg,9.9 nM,,86%,,
CCCCSc1nsnc1C1CN2CCC[C@@H]1C2 (some centres not stated),,> 3 mg/kg,6.1 nM,,97%,,
CCCCSc1nsnc1C1CN2CCC1CC2 (configuration not stated) [VEDACLIDINE],,0.1 mg/kg,2.2 nM,,18%,,
CCCCSc1nsnc1C1CN2CCC[C@H]1C2 (some centres not stated),0.045 mg/kg,0.007 mg/kg,0.47 nM,,,,Activity (Rattus norvegicus [2]): 32%
CCCSc1nsnc1[C@@H]1CN2CCC[C@@H]1C2,2.2 mg/kg,> 3 mg/kg,13.3 nM,> 30 mg/kg,51%,> 30 mg/kg,
CCCSc1nsnc1[C@H]1CN2CCC[C@@H]1C2,0.021 mg/kg,0.013 mg/kg,0.64 nM,2.2 mg/kg,31%,> 3 mg/kg,
CCCCSc1nsnc1C1CN2CC[C@@H]1C2 (some centres not stated),,> 1 mg/kg,4.2 nM,,100%,,
